Reference: ChEMBL document CHEMBL4840303, “Design, synthesis, biological evaluation and pharmacophore model analysis of novel tetrahydropyrrolo[3,4-c]pyrazol derivatives as potential TRKs inhibitors” (Eur J Med Chem, 2021)

Tests used:
KM12 [1] = test: Cell cycle arrest in human KM12 cells assessed as accumulation of cells at G1 phase at 125 nM measured after 48 hrs by AnnexinV-FITC/PI staining based flowcytometry method relative to control; format: functional
[2] = AUC (0 to infinity) in Sprague dawley rat at 1 mg/kg, iv; format: ADME, organism-based; parameters: time infinity, route intravenous, dose 1 mg/kg; conditions: in vivo
Procedure, shortened: (§1)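 Blood was collected into heparin tubes at specified time points and centrifuged at once (4 °C, 4000 rpm, 20 min). Plasma levels were quantified by LC-MS/MS. Parameters came from noncompartmental analysis.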

CYP2C19 = CYP2C19 (Homo sapiens, UniProt P33261); test: Inhibition of CYP2C19 in human liver microsomes at 10 uM preincubated for 10 mins followed by addition of NADPH and measured after 15 mins by LC-MS/MS analysis; format: ADME; conditions: time 25 min
CYP2C19, sequence (P33261 whole entry): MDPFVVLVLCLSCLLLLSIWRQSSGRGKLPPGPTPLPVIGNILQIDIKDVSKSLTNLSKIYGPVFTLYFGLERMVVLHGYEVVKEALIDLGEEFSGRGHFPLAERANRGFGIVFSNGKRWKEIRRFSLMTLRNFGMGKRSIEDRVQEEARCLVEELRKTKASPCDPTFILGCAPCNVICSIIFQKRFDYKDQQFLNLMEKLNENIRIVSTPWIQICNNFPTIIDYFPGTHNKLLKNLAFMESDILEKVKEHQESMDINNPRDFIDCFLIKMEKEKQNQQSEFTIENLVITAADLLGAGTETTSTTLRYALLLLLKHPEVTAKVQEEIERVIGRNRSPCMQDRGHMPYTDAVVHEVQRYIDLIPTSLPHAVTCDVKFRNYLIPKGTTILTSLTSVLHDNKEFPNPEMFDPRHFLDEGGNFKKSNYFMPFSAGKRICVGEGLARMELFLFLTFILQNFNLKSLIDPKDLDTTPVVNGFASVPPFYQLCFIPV
Procedure, shortened: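 Pooled human liver microsomes (0.253 mg/mL) with test compound at 10 µM and probe substrates: phenacetin (CYP1A2), diclofenac (CYP2C9), S-mephenytoin (CYP2C19), dextromethorphan (CYP2D6), midazolam (CYP3A4). 10 min preincubation at 37 °C, NADPH-regenerating system added, 15 min at 37 °C. Stopped with cold acetonitrile containing tolbutamide/labetalol internal standards, centrifuged, supernatant read by LC-MS/MS; % inhibition.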

KM12 [3] = test: Cell cycle arrest in human KM12 cells assessed as accumulation of cells at G2 phase at 125 nM measured after 48 hrs by AnnexinV-FITC/PI staining based flowcytometry method relative to control; format: functional
[4] = molecular target: Serine/threonine-protein kinase TBK1 (Homo sapiens) (UniProt Q9UHD2); test: Inhibition of recombinant GST-tagged full length human TBK1 expressed in baculovirus expression system at 1 uM measured by select screen assay relative to control
Serine/threonine-protein kinase TBK1 (Homo sapiens), sequence (Q9UHD2 whole entry): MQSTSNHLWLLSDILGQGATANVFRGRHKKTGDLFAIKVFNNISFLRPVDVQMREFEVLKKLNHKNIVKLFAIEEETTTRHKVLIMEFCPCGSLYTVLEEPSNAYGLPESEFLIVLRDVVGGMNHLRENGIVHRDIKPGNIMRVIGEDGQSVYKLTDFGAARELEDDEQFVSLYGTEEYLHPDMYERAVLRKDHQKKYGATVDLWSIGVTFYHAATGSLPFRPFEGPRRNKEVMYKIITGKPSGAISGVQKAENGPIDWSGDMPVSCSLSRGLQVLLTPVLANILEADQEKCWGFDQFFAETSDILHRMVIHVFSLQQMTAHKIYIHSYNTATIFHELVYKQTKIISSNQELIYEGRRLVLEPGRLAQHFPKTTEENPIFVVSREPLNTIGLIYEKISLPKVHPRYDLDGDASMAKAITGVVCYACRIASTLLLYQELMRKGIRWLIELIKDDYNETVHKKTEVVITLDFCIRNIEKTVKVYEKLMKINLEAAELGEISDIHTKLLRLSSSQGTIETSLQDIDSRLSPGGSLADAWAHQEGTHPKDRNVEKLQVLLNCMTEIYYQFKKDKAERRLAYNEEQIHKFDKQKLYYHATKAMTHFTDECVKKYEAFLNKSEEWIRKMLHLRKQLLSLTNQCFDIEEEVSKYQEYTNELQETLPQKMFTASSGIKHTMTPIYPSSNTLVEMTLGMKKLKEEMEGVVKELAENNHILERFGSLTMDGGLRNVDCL
Procedure, shortened: (§2)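 Single-concentration profiling at 1.0 µM in a 28-kinase SelectScreen panel; percent inhibition reported.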

KM12 [5] = test: Cell cycle arrest in human KM12 cells assessed as accumulation of cells at less G1 phase at 125 nM measured after 48 hrs by AnnexinV-FITC/PI staining based flowcytometry method relative to control; format: functional
[6] = Stability in human plasma assessed as compound remaining incubated for 30 mins by LC-MS/MS analysis; format: ADME, cell-free; conditions: read-out: Stability
Procedure, shortened: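 Pooled frozen human plasma thawed at 37 °C, centrifuged to remove clots, pH adjusted to 7.4 if required. Spiked to 2 µM final (from 100 µM dosing solution), in duplicate, incubated at 37 °C in a water bath. Sampled at 0, 10, 30, 60 and 120 min, quenched with acetonitrile stop solution containing internal standards, centrifuged, and supernatant analysed by LC-MS/MS for percent remaining.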

KM12 [7] = test: Cell cycle arrest in human KM12 cells assessed as accumulation of cells at G2 phase at 500 nM measured after 48 hrs by AnnexinV-FITC/PI staining based flowcytometry method relative to control; format: functional
KM12 [8] = test: Induction of apoptosis in human KM12 cells assessed as necrotic cells at 500 nM measured after 48 hrs by AnnexinV-FITC/PI staining based flowcytometry assay relative to control; format: functional
Procedure, shortened: (§3)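 10^5 cells in Annexin V binding buffer stained with FITC-Annexin V and PI for 10 min at room temperature in the dark, diluted with PBS and analysed by flow cytometry (FITC 494/518 nm, PI 535/617 nm).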

KM12 [9] = test: Cell cycle arrest in human KM12 cells assessed as accumulation of cells at less G1 phase at 250 nM measured after 48 hrs by AnnexinV-FITC/PI staining based flowcytometry method relative to control; format: functional
KM12 [10] = test: Cell cycle arrest in human KM12 cells assessed as accumulation of cells at greater G1 phase at 500 nM measured after 48 hrs by AnnexinV-FITC/PI staining based flowcytometry method relative to control; format: functional
KM12 [11] = test: Induction of apoptosis in human KM12 cells assessed as necrotic cells at 250 nM measured after 48 hrs by AnnexinV-FITC/PI staining based flowcytometry assay relative to control; format: functional; procedure, shortened: as §3
KM12 [12] = test: Induction of apoptosis in human KM12 cells assessed as viable cells at 62.5 nM measured after 48 hrs by AnnexinV-FITC/PI staining based flowcytometry assay relative to control; format: functional; conditions: read-out: Activity; procedure, shortened: as §3
[13] = molecular target: Epidermal growth factor receptor (Homo sapiens) (UniProt P00533); test: Inhibition of recombinant GST-tagged human EGFR (668 to 1210) expressed in baculovirus expression system at 1 uM measured by select screen assay relative to control; procedure, shortened: as §2
Epidermal growth factor receptor (Homo sapiens), sequence (P00533 whole entry): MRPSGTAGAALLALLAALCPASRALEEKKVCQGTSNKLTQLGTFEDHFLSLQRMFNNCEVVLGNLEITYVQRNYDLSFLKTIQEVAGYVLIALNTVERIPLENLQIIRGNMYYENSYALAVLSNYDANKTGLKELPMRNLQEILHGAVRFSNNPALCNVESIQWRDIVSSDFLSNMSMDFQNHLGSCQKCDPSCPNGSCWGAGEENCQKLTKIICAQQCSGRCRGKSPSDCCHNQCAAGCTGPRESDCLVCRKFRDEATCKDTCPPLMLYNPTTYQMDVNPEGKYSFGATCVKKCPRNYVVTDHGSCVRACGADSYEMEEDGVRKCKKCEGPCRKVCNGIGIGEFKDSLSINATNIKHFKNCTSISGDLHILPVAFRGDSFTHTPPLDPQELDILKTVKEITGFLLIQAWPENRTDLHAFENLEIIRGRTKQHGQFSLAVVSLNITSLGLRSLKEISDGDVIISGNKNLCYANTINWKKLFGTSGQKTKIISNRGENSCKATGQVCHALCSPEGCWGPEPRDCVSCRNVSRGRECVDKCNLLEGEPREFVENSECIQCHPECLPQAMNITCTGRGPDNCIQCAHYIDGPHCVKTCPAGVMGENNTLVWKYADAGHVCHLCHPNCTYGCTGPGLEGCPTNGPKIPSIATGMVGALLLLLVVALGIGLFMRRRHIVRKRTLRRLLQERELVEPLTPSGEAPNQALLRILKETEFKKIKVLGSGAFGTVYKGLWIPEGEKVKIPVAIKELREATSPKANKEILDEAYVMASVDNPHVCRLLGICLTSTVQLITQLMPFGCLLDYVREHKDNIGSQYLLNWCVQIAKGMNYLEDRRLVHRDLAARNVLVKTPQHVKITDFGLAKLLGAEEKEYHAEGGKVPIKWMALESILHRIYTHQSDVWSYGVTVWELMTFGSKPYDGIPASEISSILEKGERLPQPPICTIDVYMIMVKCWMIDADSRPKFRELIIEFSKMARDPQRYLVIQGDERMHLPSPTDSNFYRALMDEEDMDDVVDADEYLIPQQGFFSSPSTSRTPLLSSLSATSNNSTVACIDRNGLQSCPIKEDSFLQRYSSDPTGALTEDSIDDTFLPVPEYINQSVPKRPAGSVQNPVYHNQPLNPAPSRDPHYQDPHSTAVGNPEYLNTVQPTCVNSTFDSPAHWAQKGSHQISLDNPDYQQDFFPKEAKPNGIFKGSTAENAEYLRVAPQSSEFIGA

KM12 [14] = test: Cell cycle arrest in human KM12 cells assessed as accumulation of cells at S phase at 125 nM measured after 48 hrs by AnnexinV-FITC/PI staining based flowcytometry method relative to control; format: functional
KM12 [15] = test: Induction of apoptosis in human KM12 cells assessed as early apoptotic cells at 125 nM measured after 48 hrs by AnnexinV-FITC/PI staining based flowcytometry assay relative to control; format: functional
Procedure, shortened: (§4)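 They were detached with trypsin, washed twice in PBS, and 10^5 cells were suspended in Annexin V binding buffer. Cells were stained with FITC-Annexin V and PI for 10 min at room temperature in the dark, diluted with PBS and analysed by flow cytometry.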

[16] = molecular target: Serine/threonine-protein kinase PAK 4 (Homo sapiens) (UniProt O96013); test: Inhibition of recombinant GST-tagged human PAK4 (295 to 591 residues) expressed in baculovirus expression system at 1 uM measured by select screen assay relative to control; procedure, shortened: as §2
Serine/threonine-protein kinase PAK 4 (Homo sapiens), sequence (O96013 whole entry, looked up, the tested form may be a part): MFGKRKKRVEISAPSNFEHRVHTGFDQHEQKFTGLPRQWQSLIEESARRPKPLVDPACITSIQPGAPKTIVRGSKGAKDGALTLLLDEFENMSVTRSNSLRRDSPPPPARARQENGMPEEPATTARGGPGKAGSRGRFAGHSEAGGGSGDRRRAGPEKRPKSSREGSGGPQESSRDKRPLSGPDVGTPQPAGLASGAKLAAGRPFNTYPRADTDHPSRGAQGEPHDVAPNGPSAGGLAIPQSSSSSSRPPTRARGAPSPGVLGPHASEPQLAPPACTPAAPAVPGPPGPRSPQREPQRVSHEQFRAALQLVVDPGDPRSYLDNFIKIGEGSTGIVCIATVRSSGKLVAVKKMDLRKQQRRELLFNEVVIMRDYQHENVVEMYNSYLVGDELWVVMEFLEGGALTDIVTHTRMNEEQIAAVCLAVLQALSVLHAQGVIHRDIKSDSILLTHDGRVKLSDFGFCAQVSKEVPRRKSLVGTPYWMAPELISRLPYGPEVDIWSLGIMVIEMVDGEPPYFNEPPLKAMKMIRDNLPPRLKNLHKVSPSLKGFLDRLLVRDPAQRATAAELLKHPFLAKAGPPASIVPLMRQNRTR

[17] = molecular target: ALK tyrosine kinase receptor (Homo sapiens) (UniProt Q9UM73); test: Inhibition of recombinant GST-tagged human ALK expressed in baculovirus expression system at 1 uM measured by select screen assay relative to control; procedure, shortened: as §2
KM12 [18] = test: Induction of apoptosis in human KM12 cells assessed as late apoptotic cells at 62.5 nM measured after 48 hrs by AnnexinV-FITC/PI staining based flowcytometry assay relative to control; format: functional; procedure, shortened: as §4
[19] = Stability in human liver microsomes assessed as compound remaining at 100 uM measured after 60 mins by LC-MS/MS analysis; format: ADME, Microsome; conditions: 1 h
Procedure, shortened: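 Human liver microsomes diluted to 0.59 mg/mL working solution in 100 mM potassium phosphate, prewarmed 10 min at 37 °C; compound added from a 100 µM working solution. NADPH (in 10 mM MgCl2) added to one plate, buffer instead in no-cofactor control. Incubated at 37 °C, quenched at 5, 15, 30, 45, 60 min, centrifuged, analysed by LC-MS/MS.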

[20] = AUC (0 to infinity) in Sprague dawley rat at 3 mg/kg, po; format: ADME, organism-based; parameters: time infinity, route oral, dose 3 mg/kg; conditions: in vivo; procedure, shortened: as §1
[21] = Volume of distribution at steady state in Sprague dawley rat at 1 mg/kg, iv; format: ADME, organism-based; conditions: in vivo, read-out: Vdss
Procedure, shortened: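 Single intravenous dose of 1 mg/kg to SD rats (n = 3 per group). Blood collected into heparinised tubes at specified times, centrifuged at 4 °C, and quantified by LC-MS/MS. Steady-state volume of distribution obtained by noncompartmental analysis.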

[22] = molecular target: Receptor-type tyrosine-protein kinase FLT3 (Homo sapiens) (UniProt P36888); test: Inhibition of recombinant His-tagged human FLT3 expressed in baculovirus expression system at 1 uM measured by select screen assay relative to control; procedure, shortened: as §2
Receptor-type tyrosine-protein kinase FLT3 (Homo sapiens), sequence (P36888 whole entry): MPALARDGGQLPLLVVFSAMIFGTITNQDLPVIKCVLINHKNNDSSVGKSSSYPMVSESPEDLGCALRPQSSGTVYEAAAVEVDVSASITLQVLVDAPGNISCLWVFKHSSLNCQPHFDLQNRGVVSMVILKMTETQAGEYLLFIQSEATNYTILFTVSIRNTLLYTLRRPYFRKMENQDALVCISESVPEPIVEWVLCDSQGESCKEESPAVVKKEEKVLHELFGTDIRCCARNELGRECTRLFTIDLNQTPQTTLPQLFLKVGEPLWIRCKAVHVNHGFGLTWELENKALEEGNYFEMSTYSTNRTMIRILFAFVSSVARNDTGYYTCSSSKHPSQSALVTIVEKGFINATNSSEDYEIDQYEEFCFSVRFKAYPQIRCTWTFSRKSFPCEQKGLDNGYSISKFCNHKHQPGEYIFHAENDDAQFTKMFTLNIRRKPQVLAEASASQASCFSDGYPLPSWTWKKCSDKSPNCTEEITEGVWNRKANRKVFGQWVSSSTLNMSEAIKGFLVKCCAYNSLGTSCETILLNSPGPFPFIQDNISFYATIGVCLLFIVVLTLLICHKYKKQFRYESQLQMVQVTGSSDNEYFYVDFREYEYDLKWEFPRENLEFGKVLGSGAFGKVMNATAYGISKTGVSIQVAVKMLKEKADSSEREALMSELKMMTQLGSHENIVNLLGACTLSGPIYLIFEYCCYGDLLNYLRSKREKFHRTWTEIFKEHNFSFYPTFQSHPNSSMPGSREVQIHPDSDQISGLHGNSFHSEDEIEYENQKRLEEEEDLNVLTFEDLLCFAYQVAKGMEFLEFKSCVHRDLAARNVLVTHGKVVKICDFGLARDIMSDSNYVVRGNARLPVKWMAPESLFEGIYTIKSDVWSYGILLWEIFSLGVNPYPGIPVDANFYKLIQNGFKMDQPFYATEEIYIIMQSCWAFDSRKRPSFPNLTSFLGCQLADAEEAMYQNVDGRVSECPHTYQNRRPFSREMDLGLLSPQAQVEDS

KM12 [23] = test: Induction of apoptosis in human KM12 cells assessed as late apoptotic cells at 500 nM measured after 48 hrs by AnnexinV-FITC/PI staining based flowcytometry assay relative to control; format: functional; procedure, shortened: as §4

AUC(0-inf) [2]: 2.08 µg·h/mL | inhibition at 0.25 h, 10 µM (CYP2C19): 11.5% | inhibition [4]: 7% | remaining at 0.5 h [6]: 95.7% | inhibition [13]: 4% | inhibition [16]: 4% | inhibition [17]: 82% | Stability [19]: 90.9% | AUC(0-inf) [20]: 2.89 µg·h/mL | Vd [21]: 0.892 L/kg | inhibition [22]: 31%
Compound: CN1CCN(c2ccc(C(=O)Nc3n[nH]c4c3CN(Cc3cc(F)cc(F)c3)C4(C)C)cc2)CC1
Activity (KM12 [1]): 56.6% | Activity (KM12 [3]): 11.5% | Activity (KM12 [5]): 7.36% | Activity (KM12 [7]): 8.75% | Activity (KM12 [8]): 0.06% | Activity (KM12 [9]): 5.86% | Activity (KM12 [10]): 1.57% | Activity (KM12 [11]): 0.04% | viability at 0.0625 µM (KM12 [12]): 70.5% | Activity (KM12 [14]): 21.5% | Activity (KM12 [15]): 18.15% | Activity (KM12 [18]): 9.89% | Activity (KM12 [23]): 39.1%
